Source: PubChem (Broad Institute)
Most compounds without a hit are left out; they make up all but 1.5% or so of the library.
Mot1-301 SUMO = yeast Mot1-301 growth rescue at high temperature, primary screen, SUMOylation pathway inhibitor project, S. cerevisiae, ATP luminescence, 38.5C; growth rescue, % at 18.8 µM; hit rate 1% among 320,000; AID 2716, 2010; S. cerevisiae Mot1-301 growth rescue; percent above DMSO median, 100 means doubled;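 active = every valid replicate shows activation above 250% relative to neutral control wells; inactive = the rest, any valid replicate at or below 250%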;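 also: OY570 slx delta 5 strain wells were the positive control but not used for scaling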
Statin myotox sup = suppressors of statin myotoxicity in C2C12 myotubes, primary screen, cell-based, single point, plate reader. C2C12 myotubes + simvastatin, ATP luminescence, 48 h; scaled: DMSO 0, geranylgeraniol control 100. rescue of ATP level, % at 7.49 µM. hit rate 0.78% among 330,000;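 active = mean ATP rescue above about 67%, or every replicate alone reaching that limit, limit read from the data, passing the limit was not always enough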;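 also: myotubes were challenged with 10 µM simvastatin during compound exposure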
Cneo AK release = Cryptococcus neoformans cell lysis inducers, primary screen, AK release luminescence, single concentration; C. neoformans lysis, adenylate kinase release luminescence, 4 h; normalised: neutral wells 0, clomiphene wells 100; lysis activity, % at 15 µM; hit rate 0.2% among 360,000; AID 651654, 2012;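 active = mean lysis activity across replicates of at least 80%, whatever share of replicates individually reach that level; inactive = mean lysis activity below 80%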
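Test system: log-phase Cryptococcus neoformans yeast cells. Input: 5 × 10^6 yeast cells/mL. Medium: fresh YPD growth medium. Doses: single dose. Incubation: static 4 h at 37 °C with compound, 1 h detection. Measured by: luminescent adenylate kinase detection reagent. Read-out: signal increase indicating cell lysis. Benchmarks: Clomiphene.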
Mot1 SUMO dose = growth restoration of Mot1-301 yeast on galactose, dose response, SUMO pathway inhibitor project, whole organism, S. cerevisiae, ATP luminescence, cherry-picked samples | shares compounds with Mot1-301 SUMO | S. cerevisiae Mot1-301 galactose growth, 24 h; -100 = growth of slx-deleted rescue strain | growth activity, percent, % at 42 µM | 2,300 tested, under 10 active | AID 493004, 2010;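 active = Signal drops as the depositor expects, and the fitted half-maximal dose is no more than ten times the top valid tested dose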;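 also: more negative values mean stronger growth rescue toward the control strain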
* = called active by the depositor; . = not tested or not shown; + = active, no number.

SMILES	Mot1-301 SUMO	Statin myotox sup	Cneo AK release	Mot1 SUMO dose
NS(=O)(=O)c1ccc(Nc2c([N+](=O)[O-])cncc2[N+](=O)[O-])cc1	3.3	-8.5	-1.2	.
CO[C@@H]1CN(C)C(=O)c2ccc(NC(=O)c3cc(C)on3)cc2OC[C@H](C)N(CC2CC2)C[C@@H]1C	.	8.7	-0.4	.
Cc1ccc(C)n1-n1cnc2sc3c(c2c1=O)CCCCC3	595.6*	5.9	0.4	-0.1
Cc1cc(Cl)ccc1N=c1ssnc1Cl	127.9	-8.1	-1.8	.
CNC[C@H]1OCCCC[C@@H](C)Oc2ccc(NC(=O)Nc3ccc4c(c3)OCO4)cc2C(=O)N([C@H](C)CO)C[C@@H]1C	.	-15.0	-0.3	.
CCN(CC)c1ccc(C=C2C(=O)OC(c3ccccc3)OC2=O)cc1 (configuration not stated)	+	.	.	0.5
CC(=O)c1ccc(C(=O)N2CCCC(N3CCN(c4ccc(F)cc4)CC3)C2)s1 (configuration not stated)	507.9*	-7.6	5.1	-0.2
COc1ccccc1-c1ccc2n(c1=O)C[C@@H]1[C@@H](CO)[C@H](C(=O)N[C@H](C)c3ccccc3)[C@H]2N1C	.	1.2	-0.6	.
O=C1NC(=O)N(Cc2ccccc2)C1=O	+	3.6	-2.3	0.8
CCC(C(=O)Nc1ccccc1)c1ccccc1 (configuration not stated)	346.8	.	1.4	.
Cc1ccc(S(=O)(=O)n2nc(OC(=O)C3CCCCC3)cc2N)cc1	4.2	-3.7	-0.1	.
CCN(CC)S(=O)(=O)c1ccc(NC(=O)C(C)N(c2ccccc2)S(C)(=O)=O)cc1 (configuration not stated)	+	.	1.5	0.3
COc1ccc(S(=O)(=O)Nc2ccc3c(c2)CC(=O)N([C@H](C)CO)C[C@H](C)[C@H](CN(C)Cc2ccc(Oc4ccccc4)cc2)O3)cc1	.	5.0	-3.0	.
Cc1ccc([C@@H]2CC=C(C(=O)O)[C@H](c3ccc(F)cc3)N2S(=O)(=O)c2ccccc2C)cc1	190.2	4.0	4.4	.
O=C(c1ccc(F)cc1)N1CCC(N2CCOCC2)CC1	140.9	.	-1.7	.
Cc1cc(C(F)(F)F)c(C#N)c(=O)[nH]1	+	1.7	7.9	0.3
Cc1ccc2c(C)c(C(=O)N(C)C(C)c3ccncn3)oc2c1C (configuration not stated)	359.4*	-1.8	-1.6	0.3
COc1ccc2[nH]c(C(=O)N/N=C/c3ccccc3OC)cc2c1	502.9*	0.5	0.2	0.5
CN1[C@@H]2c3ccc(C4=CCCC4)c(=O)n3C[C@@H]2[C@@H](CO)[C@@H]1C(=O)NCc1ccccc1F	.	12.3	-0.3	.
C=CCNC(=O)/C(C#N)=C/c1c(N(Cc2ccccc2)Cc2ccccc2)nc2ccccn2c1=O	-8.0	.	-2.1	.
COc1cccc(OC)c1C(=O)Nc1ccc2c(c1)N(S(=O)(=O)c1cccs1)CCC2	490.2*	36.4	-0.7	0.4
COc1cccc(S(=O)(=O)N[C@@H]2C=C[C@H](CC(=O)NCc3ccc(F)cc3)O[C@@H]2CO)c1	.	-10.3	4.5	.
CC(C)C(NC(=O)C1CCCCC1)C(=O)NCc1ccccn1 (configuration not stated)	16.3	1.7	0.9	.
COc1ccc(C#Cc2cnc3c(c2)C(=O)N([C@H](C)CO)C[C@H](C)[C@H](CN(C)C(=O)Nc2cccc(OC)c2)O3)cc1	.	9.6	.	.
C[C@@H](NC(=O)C[C@H]1CC[C@H]2[C@@H](COC[C@H](O)CN2C(=O)Nc2cc(Cl)cc(Cl)c2)O1)c1ccccc1	.	-10.8	-0.7	.
SMILES	Mot1-301 SUMO	Statin myotox sup	Cneo AK release	Mot1 SUMO dose
O=C(C[C@@H]1C[C@@H]2c3cc(NC(=O)CC4CC4)ccc3O[C@@H]2[C@@H](CO)O1)NCc1cccnc1	.	-2.3	15.5	.
Cc1ccc2ccc(S(=O)(=O)NCc3ccco3)cc2c1	8.9	16.3	2.2	.
C[C@@H]1CN([C@H](C)CO)C(=O)c2cc(-c3ccc(F)cc3)cnc2O[C@@H]1CN(C)C(=O)Nc1ccc(F)cc1	.	9.7	.	.
CC(C)c1cccc(OCCCCN(C)C)c1	568.1*	.	.	-0.1
COc1ccccc1CN1C(=O)CN(C2CCCCCC2)C(=O)C1c1ccc(F)cc1 (configuration not stated)	-9.8	-5.2	3.1	.
S=C(NCCc1c[nH]c2ccccc12)NC1CC1	401.0*	-3.8	0.0	-0.1
O=C(NCC1CC1)[C@H]1[C@H](CO)[C@H]2Cn3c(ccc(-c4ccccc4)c3=O)[C@H]2N1Cc1cocn1	.	-8.9	0.7	.
O=C(c1cccc(-c2nnc(-c3ccccc3)o2)c1)N1CCCCCC1	15.1	7.8	-2.7	.
O=C(O)CCC(=O)Nc1cccc(C(=O)Nc2ccc(Br)cc2)c1	795.9*	-4.1	6.1	0.2
Cc1ccc(SC(C)c2nc(-c3ccncc3)no2)cc1 (configuration not stated)	3.3	18.3	-1.2	.
CCNC(=O)C[C@@H]1CC[C@@H]2[C@H](COc3ccc(NC(=O)Nc4ccc(Cl)cc4)cc3C(=O)N2C)O1	.	-11.6	62.5	.
Cn1c(=O)c2c(ncn2CC(=O)OCC(=O)Nc2ccccc2)n(C)c1=O	7.6	.	.	.
CCS(=O)(=O)N1CCC(C(=O)N2CCc3ccccc3C2)CC1	363.5*	-6.4	0.0	0.2
CCC(c1nc2ccccc2c(=O)n1-c1nc2ccccc2s1)N1C(=O)c2ccccc2C1=O (configuration not stated)	358.9*	6.3	.	0.4
CC(=O)Nc1cccc(OCC(=O)NS(=O)(=O)c2ccc(C)cc2)c1	845.9*	24.3	.	-0.6
O=C(NCCc1c[nH]c2ccccc12)Nc1ccccc1	-8.3	-4.3	-0.9	.
C[C@H](CO)N1C[C@H](C)[C@H](CN(C)C(=O)Nc2ccc3c(c2)OCO3)Oc2ccc(NC(=O)Cc3ccccc3)cc2CC1=O	.	-33.4	-0.3	.
C[C@@H]1CN([C@@H](C)CO)C(=O)c2cc(NC(=O)Cc3cn(C)c4ccccc34)ccc2O[C@@H]1CN(C)Cc1ccc(C(=O)Nc2ccccc2N)cc1	.	43.5	-4.6	.
Cc1cccc(C(=O)NCC(=O)N2CCN(c3ccc(Cl)cc3)CC2)c1	367.6*	15.1	1.6	0.3
Cn1c(=O)c2c(ncn2CC(=O)OCC(=O)Nc2ccc(Cl)cc2)n(C)c1=O	846.7*	.	-1.1	0.0
CC(C)(C)c1ccc(Oc2ccc(NC(=O)c3ccco3)cn2)cc1	378.4	.	.	.
O=C(O)c1cc(S(=O)(=O)N2CCCCCC2)ccc1Cl	55.5	.	-4.8	.
CN(C)CC(=O)N[C@H]1CC[C@@H](CC(=O)NCc2ccc(Cl)cc2)O[C@@H]1CO	.	-5.7	0.6	.
COc1ccccc1NC(=O)CCc1nc2ccccc2s1	227.3	.	.	.
COC(=O)C[C@@H]1CC[C@H]2[C@@H](COC[C@H](O)CN2S(=O)(=O)c2ccccc2C)O1	.	13.0	-0.1	.
Cc1[nH]n(-c2ccccc2)c(=O)c1C(C[N+](=O)[O-])c1ccc(Br)cc1 (configuration not stated)	524.3*	.	.	-1.1
